ChEMBL document CHEMBL1135651 (J Med Chem, 2002)
Active and inactive are the calls of the source. The rule behind the calls is not given here.

Assays:
[1] = system: Rattus norvegicus; assay: The percentage growth of paw after injection of carrageneen at a dose of 10 mg/kg dose; type: functional
Procedure, shortened: (§1)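 Wistar rats (250 g) given drug intraperitoneally, 10 or 30 mg/kg, from a 10 mg/mL DMSO solution. After 1 h, 0.1 mL 1% lambda carrageenan was injected into the right hind paw plantar region. At 3 h, rats were euthanized with nembutal (100 mg/kg) and paws cut at the ankle. Swelling was taken as % weight increase over the control paw. Mean ± SD, n = 6.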

[2] = system: Rattus norvegicus; assay: The percentage growth of paw after injection of carrageneen at a dose of 30 mg/kg dose; type: functional; procedure, shortened: as §1
[3] = target: T1, Prostaglandin G/H synthase 1 (Homo sapiens, UniProt P23219); assay: The inhibitory activity against cyclooxygenase Prostaglandin G/H synthase 1 measured as TXB2 production after blood coagulation using human Whole blood assay: NI means no inhibition
Procedure, shortened: (§2)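 Human whole blood; COX-1 activity read as TXB2 produced during blood coagulation. Each drug run in triplicate over 100 to 0.01 μM. IC50 calculated from the concentration series. No inhibition at 100 μM recorded as ni.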

[4] = target: T1, Prostaglandin G/H synthase 1; assay: The inhibitory activity against Prostaglandin G/H synthase 1 measured as TXB2 production after blood coagulation using human Whole blood assay
[5] = system: Rattus norvegicus; assay: The percentage growth of paw after injection of carrageneen at a dose of 30 mg/kg dose; Toxic; type: functional, organism-based; design: dose 30 mg/kg; procedure, shortened: as §1
[6] = target: T2, Prostaglandin G/H synthase 2 (Homo sapiens, UniProt P35354); assay: The inhibitory activity against cyclooxygenase Prostaglandin G/H synthase 2 (COX-2) measured as PGE-2 production after stimulation by lipopolysaccharide (LPS) using human Whole blood assay
T2 sequence (P35354 whole entry): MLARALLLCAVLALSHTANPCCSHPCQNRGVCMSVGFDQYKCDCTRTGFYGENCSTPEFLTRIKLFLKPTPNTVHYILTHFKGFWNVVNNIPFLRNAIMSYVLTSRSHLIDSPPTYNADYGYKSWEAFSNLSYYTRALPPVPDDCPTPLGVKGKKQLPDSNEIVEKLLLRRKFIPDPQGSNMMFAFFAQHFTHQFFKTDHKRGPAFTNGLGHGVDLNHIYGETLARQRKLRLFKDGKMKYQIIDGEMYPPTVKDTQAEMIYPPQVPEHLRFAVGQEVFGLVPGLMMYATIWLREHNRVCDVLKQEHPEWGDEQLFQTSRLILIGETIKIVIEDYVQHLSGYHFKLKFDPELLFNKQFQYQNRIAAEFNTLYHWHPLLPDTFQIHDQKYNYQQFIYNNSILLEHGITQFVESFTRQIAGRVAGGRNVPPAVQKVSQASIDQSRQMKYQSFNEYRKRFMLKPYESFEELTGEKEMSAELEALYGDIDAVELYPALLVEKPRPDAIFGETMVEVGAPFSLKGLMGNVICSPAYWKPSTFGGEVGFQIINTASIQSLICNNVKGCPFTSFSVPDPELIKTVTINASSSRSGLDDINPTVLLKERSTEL

[7] = target: T3, Prostaglandin G/H synthase 2 (Homo sapiens) (UniProt P35354); assay: The inhibitory activity against cyclooxygenase Prostaglandin G/H synthase 2 (COX-2) measured as PGE-2 production after stimulation by lipopolysaccharide (LPS) using human Whole blood assay:NI means no inhibition
T3 sequence (whole entry): T2 sequence (P35354 whole entry)

[8] = target: T1, Prostaglandin G/H synthase 1; assay: The inhibitory activity against Prostaglandin G/H synthase 1 measured as TXB2 production after blood coagulation using human Whole blood assay: NI means no inhibition; procedure, shortened: as §2

T1 sequence (P23219 whole entry): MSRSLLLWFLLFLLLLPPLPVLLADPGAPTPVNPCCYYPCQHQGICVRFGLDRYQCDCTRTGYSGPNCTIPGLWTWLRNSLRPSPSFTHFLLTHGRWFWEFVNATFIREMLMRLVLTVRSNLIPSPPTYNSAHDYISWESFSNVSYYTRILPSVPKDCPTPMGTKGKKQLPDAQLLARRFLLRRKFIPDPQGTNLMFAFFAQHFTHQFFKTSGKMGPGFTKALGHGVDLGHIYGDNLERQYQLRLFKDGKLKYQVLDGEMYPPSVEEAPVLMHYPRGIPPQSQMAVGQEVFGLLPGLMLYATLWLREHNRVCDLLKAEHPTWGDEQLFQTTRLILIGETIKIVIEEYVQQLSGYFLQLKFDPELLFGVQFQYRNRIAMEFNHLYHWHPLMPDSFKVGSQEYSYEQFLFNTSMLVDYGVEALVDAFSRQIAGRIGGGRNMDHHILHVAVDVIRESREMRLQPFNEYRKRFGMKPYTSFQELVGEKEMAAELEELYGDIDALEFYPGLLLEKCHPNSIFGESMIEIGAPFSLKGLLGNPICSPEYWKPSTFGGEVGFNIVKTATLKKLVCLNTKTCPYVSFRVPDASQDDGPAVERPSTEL

Row | SMILES | Growth [1] [%] | Growth [2] [%] | other results
1 | CS(=O)(=O)Nc1ccc([N+](=O)[O-])cc1Oc1ccccc1 [NIMESULIDE] | 58 | 54 | –
2 | CN(c1ccc([N+](=O)[O-])cc1Oc1ccccc1)S(C)(=O)=O | 84.6 | 65.6 | NI [3]: inactive
3 | O=S(=O)(Nc1ccncc1Oc1ccccc1)C(F)(F)F | 74.7 | 54.1 | –
4 | CS(=O)(=O)Nc1ccncc1Oc1ccccc1 | – | – | IC50 [4]: 4.9 µM; Growth [5]: Toxic; IC50 [6]: 37.5 µM
5 | CS(=O)(=O)Nc1cccnc1Oc1ccccc1 | – | – | inhibition [7]: inactive; inhibition [8]: inactive
